According to ChEMBL document CHEMBL1770135, “Acylideneoxoindoles: a new class of reversible inhibitors of human transglutaminase 2” (Bioorg Med Chem Lett, 2011):
Active and inactive are the calls of the source. The rule behind the calls is not given here.

Experiments:
[1] = biological target: T1, Protein-glutamine gamma-glutamyltransferase (Homo sapiens, UniProt P21980); test: Inhibition of human transglutaminase 2 using Cbz-Gln-Gly as a substrate by GDH-coupled assay
T1 sequence (P21980 whole entry): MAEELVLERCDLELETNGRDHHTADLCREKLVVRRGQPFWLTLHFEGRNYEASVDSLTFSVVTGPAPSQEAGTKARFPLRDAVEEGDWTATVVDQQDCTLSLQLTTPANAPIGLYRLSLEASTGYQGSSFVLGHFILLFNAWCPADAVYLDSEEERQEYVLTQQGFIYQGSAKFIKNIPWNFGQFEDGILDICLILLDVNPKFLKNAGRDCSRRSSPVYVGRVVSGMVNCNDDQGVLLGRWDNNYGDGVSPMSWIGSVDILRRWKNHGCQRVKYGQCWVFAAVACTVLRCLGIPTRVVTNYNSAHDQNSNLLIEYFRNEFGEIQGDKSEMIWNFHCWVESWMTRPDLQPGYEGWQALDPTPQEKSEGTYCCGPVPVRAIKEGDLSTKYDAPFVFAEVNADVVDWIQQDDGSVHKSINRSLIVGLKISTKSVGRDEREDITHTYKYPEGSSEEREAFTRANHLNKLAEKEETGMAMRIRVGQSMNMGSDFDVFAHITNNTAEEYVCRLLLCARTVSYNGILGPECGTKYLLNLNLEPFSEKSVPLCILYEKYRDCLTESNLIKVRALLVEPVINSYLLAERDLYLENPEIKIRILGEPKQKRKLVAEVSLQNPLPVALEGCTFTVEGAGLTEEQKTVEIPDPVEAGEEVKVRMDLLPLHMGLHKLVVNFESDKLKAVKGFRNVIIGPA
How it was run: (§1)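 Glutamate dehydrogenase-coupled deamidation assay with human TG2 at 0.5 µM and Cbz-Gln-Gly as acyl donor substrate. […] Ki values were derived from kinetic analysis in a mixed inhibition model, with α taken as the Ki'/Ki ratio. Errors were typically under 10%.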

[2] = biological target: T1, Protein-glutamine gamma-glutamyltransferase; test: Inhibition of human transglutaminase 2 using ZGBC as a substrate after 30 to 60 mins by fluorometric assay
How it was run: (§2)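 Direct fluorometric assay following TG2-catalysed release of 7-hydroxycoumarin from an ester substrate, with human TG2 at 15 nM. […] Ki and α were derived from a mixed inhibition model, with α as the Ki'/Ki ratio.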

[3] = biological target: T2, Protein-glutamine gamma-glutamyltransferase (Homo sapiens) (UniProt P21980); test: Partial inhibition of human transglutaminase 2 using ZGBC as a substrate after 30 to 60 mins by fluorometric assay; parameters: concentration or dose not given beside the values; how it was run: as §2
T2 sequence (whole entry): T1 sequence (P21980 whole entry)

[4] = biological target: T2, Protein-glutamine gamma-glutamyltransferase (Homo sapiens); test: Partial inhibition of human transglutaminase 2 using Cbz-Gln-Gly as a substrate by GDH-coupled assay; conditions: concentration not given here; how it was run: as §1
[5] = biological target: T2, Protein-glutamine gamma-glutamyltransferase (Homo sapiens); conditions: 2 to 8 uM

Row | SMILES | IC50 [1] [nM] | Ki [1] [µM] | IC50 [2] [nM] | other results
1 | O=C1Nc2ccc(Oc3ccc4c(c3)C(=O)C(=O)N4)cc2C1=O | 25000 | 3 | – | –
2 | CN(C)C(=O)CN1C(=O)/C(=C/C(=O)c2cccnc2)c2c(Cl)cccc21 | 5500 | – | 9200 | –
3 | O=C1Nc2ccc(Cl)cc2/C1=C\C(=O)c1cccnc1 | 6000 | – | 1200 | –
4 | Cc1cc(C)c(CN2C(=O)C(=O)c3ccccc32)cc1CN1C(=O)C(=O)c2ccccc21 | 40000 | 11 | – | –
5 | O=C1Nc2ccccc2/C1=C1/Nc2ccccc2C1=O [INDIRUBIN] | > 100000 | – | – | –
6 | CC(=O)/C=C1/C(=O)Nc2cc(F)ccc21 | 11000 | 5.4 | 20000 | –
7 | O=C1Nc2ccc([N+](=O)[O-])cc2/C1=C\C(=O)c1cccnc1 | 7900 | – | 1700 | –
8 | CC(=O)/C=C1/C(=O)Nc2ccc(Cl)cc21 | 4300 | 0.9 | 3700 | –
9 | CC(=O)/C=C1/C(=O)Nc2ccccc21 | 11000 | 10 | 19000 | –
10 | Cc1ccc2c(c1)/C(=C\C(=O)c1cccnc1)C(=O)N2 | 6300 | – | 4500 | –
11 | O=C1Nc2ccccc2C1=O [ISATIN] | > 250000 | – | – | –
12 | O=C1Nc2cccc(Cl)c2/C1=C\C(=O)c1ccccc1 | 2800 | 3.3 | 20000 | –
13 | O=C1C(=O)N(CN2C(=O)C(=O)c3ccccc32)c2ccccc21 | 18000 | 10 | – | –
14 | CC(=O)/C=C1/C(=O)Nc2cc(OC(F)(F)F)ccc21 | 3600 | – | 2600 | –
15 | O=C1Nc2c(Br)cccc2/C1=C\C(=O)c1cccnc1 | 2900 | – | 3200 | –
16 | Cc1cc(CN2C(=O)C(=O)c3ccccc32)c(C)cc1CN1C(=O)C(=O)c2ccccc21 | > 250000 | – | – | –
17 | CC(=O)/C=C1/C(=O)Nc2c(Cl)cccc21 | 4700 | – | 3900 | –
18 | O=C1Nc2ccccc2/C1=C1\C(=O)Nc2ccccc21 [ISOINDIGO] | 8000 | 41 | – | –
19 | O=C1Nc2ccc(Br)cc2/C1=C\C(=O)c1cccnc1 | 4800 | 3 | 560 | Ki [2]: 680 nM
20 | O=C1Nc2ccccc2/C1=C\C(=O)c1cccnc1 | 22000 | 12 | 8500 | –
21 | O=C1Nc2ccc(Cc3ccc4c(c3)C(=O)C(=O)N4)cc2C1=O | 30000 | 15 | – | –
22 | CN1C(=O)/C(=C/C(=O)c2cccnc2)c2c(Cl)cccc21 | 4000 | 4 | 11000 | –
23 | O=C1Nc2c(Cl)cccc2/C1=C\C(=O)c1cccnc1 | 7300 | – | 1600 | inhibition [3]: 70%

Now those with a lower IC50 [1], led by results:

Row | IC50 [1] [nM] | Ki [1] [µM] | IC50 [2] [nM] | SMILES | other results
24 | 900 | 0.4 | 1000 | O=C1Nc2cccc(Br)c2/C1=C\C(=O)c1cccnc1 | Ki [2]: 250 nM
25 | 900 | – | 740 | COc1ccccc1C(=O)/C=C1/C(=O)Nc2cccc(Cl)c21 | –
26 | 1400 | – | 1800 | Nc1cccc(C(=O)/C=C2/C(=O)Nc3cccc(Cl)c32)c1 | –
27 | 1100 | – | 3000 | Nc1ccc(C(=O)/C=C2/C(=O)Nc3cccc(Cl)c32)cc1 | inhibition [3]: 65%
28 | 2100 | 5.3 | 20000 | O=C1Nc2cc(Cl)ccc2/C1=C\C(=O)c1cccnc1 | inhibition [4]: 70%; inhibition [5]: Active
29 | 1500 | 0.7 | – | CC(=O)/C=C1/C(=O)Nc2cccc(Cl)c21 | –
30 | 800 | – | 90 | O=C1Nc2cccc(Cl)c2/C1=C\C(=O)c1ccc(Cl)cc1 | inhibition [3]: 60%
31 | 1300 | – | 1000 | O=C(/C=C1/C(=O)N(CCCc2ccccc2)c2cccc(Cl)c21)c1cccnc1 | –
32 | 1500 | – | 360 | O=C1Nc2cc(Br)ccc2/C1=C\C(=O)c1cccnc1 | inhibition [4]: 35%; inhibition [3]: 65%
33 | 1000 | – | 4100 | CC(C)CN1C(=O)/C(=C/C(=O)c2cccnc2)c2c(Cl)cccc21 | –
34 | 1200 | – | 1000 | O=C1Nc2cccc(Cl)c2/C1=C\C(=O)c1ccncc1 | –
35 | 1800 | – | 2500 | CCOC(=O)CN1C(=O)/C(=C/C(=O)c2cccnc2)c2c(Cl)cccc21 | –
36 | 1200 | – | 660 | COC(=O)c1ccc(CN2C(=O)/C(=C/C(=O)c3cccnc3)c3c(Cl)cccc32)cc1 | –
37 | 800 | – | 570 | O=C(/C=C1/C(=O)N(c2ccccc2)c2cccc(Cl)c21)c1cccnc1 | –
38 | 1000 | – | 1100 | COc1cccc(C(=O)/C=C2/C(=O)Nc3cccc(Cl)c32)c1 | –
39 | 1400 | – | 1500 | CC(C)N1C(=O)/C(=C/C(=O)c2cccnc2)c2c(Cl)cccc21 | –
40 | 700 | – | 2800 | O=C1Nc2cccc(Cl)c2/C1=C\C(=O)c1cccc(Cl)c1 | –
41 | 2100 | – | 6700 | O=C(/C=C1/C(=O)N(CC2CCCCC2)c2cccc(Cl)c21)c1cccnc1 | –
42 | 1500 | – | 2900 | O=C(/C=C1/C(=O)N(CCc2ccccc2)c2cccc(Cl)c21)c1cccnc1 | –
43 | 1100 | – | 5600 | COC(=O)c1cccc(CN2C(=O)/C(=C/C(=O)c3cccnc3)c3c(Cl)cccc32)c1 | –
44 | 1400 | – | 970 | O=C1Nc2cccc(Cl)c2/C1=C\C(=O)c1cncc(Br)c1 | –
45 | 1100 | – | 890 | O=C1Nc2cccc(Cl)c2/C1=C\C(=O)c1ccccn1 | –
46 | 1100 | – | 1300 | COc1ccc(C(=O)/C=C2/C(=O)Nc3cccc(Cl)c32)cc1 | –
47 | 900 | 1.3 | 1700 | O=C1Nc2cccc(Cl)c2/C1=C\C(=O)c1cccnc1 | –
48 | 1500 | 0.41 | 360 | O=C(/C=C1/C(=O)N(Cc2ccccc2)c2cccc(Cl)c21)c1cccnc1 | Ki [2]: 1000 nM
49 | 1400 | – | 950 | COc1ccncc1C(=O)/C=C1/C(=O)Nc2cccc(Cl)c21 | inhibition [3]: 50%
